{"data": "Measured values pooled from the literature"}
{"SMILES": "CN[C@H](CC(C)C)C(=O)N[C@H]1C(=O)N[C@@H](CC(N)=O)C(=O)N[C@H]2C(=O)N[C@H]3C(=O)N[C@H](C(=O)N[C@H](C(=O)O)c4cc(O)cc(O)c4-c4cc3ccc4O)[C@H](O)c3ccc(c(Cl)c3)Oc3cc2cc(c3O[C@@H]2O[C@H](CO)[C@@H](O)[C@H](O)[C@H]2O[C@H]2C[C@](C)(N)[C@H](O)[C@H](C)O2)Oc2ccc(cc2Cl)[C@H]1O", "organism": "Enterococcus gallinarum", "observed": "microbial growth", "technique": "broth dilution", "strain": "GALLINARUM", "measurement": "MIC", "value": "4 µg/mL"}
{"SMILES": "Cc1c(CN(C)C(=O)/C=C/c2cnc3c(c2)CC(CCN)C(=O)N3)oc2ccccc12.Cl (centres unmarked)", "organism": "Enterobacter cloacae", "observed": "microbial growth", "technique": "broth dilution", "measurement": "MIC", "value": "8 µg/mL"}
{"SMILES": "CCCNc1nc(N(C)C)c2c(c1O)C(=O)C1=C(O)[C@]3(O)C(=O)C(C(N)=O)=C(O)[C@@H](N(C)C)[C@@H]3C[C@@H]1C2.Cl.Cl", "organism": "Enterobacter cloacae", "observed": "microbial growth", "technique": "broth dilution", "strain": "ATCC13047", "measurement": "MIC", "value": "> 32 µg/mL"}
{"SMILES": "C/C=C(\\C)c1cc(OC(=O)c2c(C)c(Cl)c(O)c(Cl)c2O)c(C)c(O)c1C(=O)O", "organism": "Enterococcus gallinarum", "observed": "microbial growth", "technique": "broth dilution", "strain": "GALLINARUM", "measurement": "MIC", "value": "64 µg/mL"}
{"SMILES": "CN(C)[C@@H]1C(O)=C(C(N)=O)C(=O)[C@@]2(O)C(O)=C3C(=O)c4c(O)c(N)nc(F)c4C[C@H]3C[C@@H]12.Cl.Cl", "organism": "Enterobacter cloacae", "observed": "microbial growth", "technique": "broth dilution", "strain": "ATCC13047", "measurement": "MIC", "value": "0.5 µg/mL"}
{"SMILES": "CC(C)Oc1c(NC(=O)c2ccc(NC(=O)[C@H](CC(N)=O)NC(=O)c3ccc(NC(=O)c4ccc(C#N)cn4)cc3)cc2)ccc(C(=O)Nc2ccc(C(=O)O)cc2)c1O", "organism": "Enterobacter cloacae", "observed": "microbial growth", "strain": "DSM30054", "measurement": "MIC", "value": "> 64 µg/mL"}
{"SMILES": "C/C=C(\\C)c1cc(O)c(C)c(OC(=O)c2c(C)c(Cl)c(O)c(Cl)c2O)c1", "organism": "Enterococcus gallinarum", "observed": "microbial growth", "technique": "broth dilution", "strain": "GALLINARUM", "measurement": "MIC", "value": "8 µg/mL"}
{"SMILES": "CO[C@@H](C(N)=O)[C@H](NC(=O)c1ccc(NC(=O)c2ccc(C#N)cc2)cc1)C(=O)Nc1ccc(C(=O)Nc2ccc(C(=O)Nc3ccc(C(=O)O)cc3)c(O)c2OC(C)C)cc1", "organism": "Serratia marcescens", "observed": "microbial growth", "strain": "DSM30121", "measurement": "MIC", "value": "> 64 µg/mL"}
{"SMILES": "CC(C)OCCNc1nc(Cl)c2c(c1O)C(=O)C1=C(O)[C@]3(O)C(=O)C(C(N)=O)=C(O)[C@@H](N(C)C)[C@@H]3C[C@@H]1C2.Cl.Cl.Cl", "organism": "Enterobacter cloacae", "observed": "microbial growth", "technique": "broth dilution", "strain": "ATCC13047", "measurement": "MIC", "value": "32 µg/mL"}
{"SMILES": "CCCC[C@H]1CN(CCCC[C@H]2CNC(=N)N2CCc2cccc(C(F)(F)F)c2)C(=N)N1CCCCC1CCCCC1", "organism": "Enterobacter cloacae", "observed": "microbial killing", "measurement": "MBC", "value": "4.2 µM"}
{"SMILES": "C/C(=C\\c1ccc(C#N)cc1)C(=O)Nc1ccc(C(=O)N[C@@H](CC(N)=O)C(=O)Nc2ccc(C(=O)Nc3ccc(C(=O)Nc4ccc(C(=O)O)cc4)c(O)c3OC(C)C)cc2)cc1", "organism": "Serratia marcescens", "observed": "microbial growth", "strain": "DSM30121", "measurement": "MIC", "value": "> 64 µg/mL"}
